OXTR potentiator: potentiators of human oxytocin receptor; AID 2445; activation, % at 3 µM; CHO-OTR cells, Fluo-8 calcium fluorescence, potentiator mode; 0% = oxytocin EC15, 100% = EC100; P30559; actives 0.061% (n = 320,000);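 active = activation above that plate's cutoff, the mean activation of tested compounds plus 3 SD, cut at about 6.6% in these data, passing the limit was not always enough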;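 note: 100% uses oxytocin at 75 nM as the full agonist control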
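Assay system: CHO cell line stably expressing human OTR | Also added: Oxytocin at about EC15, sub-maximal agonist stimulus | Times: Compound 6 min at room temperature before oxytocin, 100 s read | Measured by: Fluo-8 intracellular calcium fluorescence, ex 470-495, em 515-575 nm | Controls: EC15 oxytocin alone as 0%, 75 nM oxytocin as 100%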
OXTR agonist: activates the human oxytocin receptor; P30559; CHO-OTR cells, Fluo-8 calcium fluorescence; normalized: DMSO 0%, oxytocin 100%; activation, % at 3 µM; actives 0.32% (n = 320,000); AID 2435;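 active = activation above the mean of all tested compounds plus 3 SD, cutoff set per screening run, cut at about 20% in these data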;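 note: peak over basal fluorescence ratio from a 100 s FLIPR kinetic read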
V1R ag counter: V1a receptor agonism, counter-screen for OXTR agonists | P37288 | CHO-V1R cells, Fluo-8 calcium fluorescence, agonist mode; 0% DMSO, 100% 3 nM vasopressin | activation, % at 3 µM | actives 0.25% (n = 320,000);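 active = activation above the mean activation of all tested compounds plus 3 SD, per screening run, cut at about 20% in these data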;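 note: signal is peak over basal fluorescence ratio across a 100 second FLIPR read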
Target sequence (P37288 whole entry, looked up): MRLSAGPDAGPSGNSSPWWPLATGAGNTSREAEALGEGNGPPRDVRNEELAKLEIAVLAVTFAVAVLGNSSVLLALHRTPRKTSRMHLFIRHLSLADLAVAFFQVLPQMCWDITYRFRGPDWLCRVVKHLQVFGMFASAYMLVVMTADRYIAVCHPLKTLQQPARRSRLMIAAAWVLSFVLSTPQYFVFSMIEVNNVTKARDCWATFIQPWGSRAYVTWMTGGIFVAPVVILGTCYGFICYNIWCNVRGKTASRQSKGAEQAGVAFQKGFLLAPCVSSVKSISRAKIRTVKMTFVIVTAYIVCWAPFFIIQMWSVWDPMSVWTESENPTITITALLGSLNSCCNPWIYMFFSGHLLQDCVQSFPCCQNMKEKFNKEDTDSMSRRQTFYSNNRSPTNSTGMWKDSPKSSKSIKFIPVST
TAAR1 antag: antagonists of human TAAR1 | Q96RJ0 | CHO RD-HGA16 TAAR1, Fluo-8 calcium fluorescence, antagonist | inhibition, % at 3 µM | actives 1.5% (n = 360,000);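 active = inhibition above a per-plate cutoff, the mean inhibition of test compounds on that plate plus 3 SD, cut at about 49% in these data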;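 note: 0% = DMSO plus EC80 beta-PEA response and 100% = DMSO alone without agonist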
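Assay system: CHO-derived RD-HGA16 cells stably expressing human TAAR1 plus Gα16. Timing: 140 s kinetic read after compound, 140 s after agonist. Technique: kinetic Fluo-8 calcium fluorescence measurement. Measure: % inhibition of agonist calcium response.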
TAAR1 ag: agonists of human TAAR1; Q96RJ0; activation, % at 3 µM; actives 0.99% (n = 360,000); CHO RD-HGA16 TAAR1, Fluo-8 calcium fluorescence; vehicle wells 0%, saturating PEA agonist 100%;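 active = activation above the mean activation of all test compounds in the run plus 3 SD, cut at about 38% in these data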
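System: CHO-derived RD-HGA16 cells with stable Gα16 and human TAAR1 / Times: 17-24 h plating, Fluo-8 75 min 37 °C, 30 min RT / Technique: calcium-sensitive Fluo-8 signal, excitation 470-495, emission 515-575 nm / Measure: % activation relative to PEA EC100 response / Benchmarks: DMSO and PEA EC100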
nonsel antag count: nonselective antagonism, TAAR1 counter-screen; AID 651780; actives 77% (n = 2,400); inhibition, % at 3 µM; shares compounds with TAAR1 antag; counterscreen cell line, calcium fluorescence, antagonist mode; in the data active = inhibition above about 22%;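 note: CHO-Ga16 host cells stimulated with ATP at an EC80 level; 0% = agonist EC80 plus vehicle and 100% = vehicle without agonist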
TAAR1 ant conf: human TAAR1 antagonism, confirmed; AID 651785; shares compounds with TAAR1 antag; TAAR1-expressing cells, fluorescence antagonist read-out; actives 40% (n = 2,400); inhibition, % at 3 µM; in the data active = inhibition above about 49%;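 note: CHO-Ga16 host cells challenged with agonist PEA near its EC80; 0% = agonist at EC80 plus vehicle and 100% = vehicle with no agonist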
Ga16 nonsel ag: counter-screen for TAAR1 antagonists: nonselective Ga16 agonists; shares compounds with TAAR1 antag; Ga16-expressing cells, calcium fluorescence, agonist counterscreen; activation, % at 3 µM; actives 18% (n = 2,400); AID 651953; in the data active = activation above about 12%;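 note: 0% = vehicle wells and 100% = saturating stimulus response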
TAAR1 ag counter: TAAR1 agonism, antagonist counter-screen; shares compounds with TAAR1 antag; AID 651955; actives 2% (n = 2,400); activation, % at 3 µM; hTAAR1 cell line, fluorescence activation, agonist mode; in the data active = activation above about 37%;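 note: CHO cells stably expressing TAAR1 with calcium dye readout; 0% = DMSO vehicle and 100% = full agonist response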
An asterisk follows results filed as active; · = no result given. Rows were chosen to be rich in hits. Some 2.3% of all compounds tested hit in one or more screens of this group.

SMILES	OXTR potentiator	OXTR agonist	V1R ag counter	TAAR1 antag	TAAR1 ag	nonsel antag count	TAAR1 ant conf	Ga16 nonsel ag	TAAR1 ag counter
CCOc1ccc(C(C(=O)NCC2CCCO2)N(CCc2cccc(C)c2)C(=O)c2snc(C(N)=O)c2N)cc1 (configuration not stated)	·	·	·	67*	28	34*	53*	16*	39*
O=C(NCc1ccccc1C(F)(F)F)c1cccc2c1C(=O)c1ccc(N3CCC(N4CCCCC4)CC3)cc1S2(=O)=O	·	·	·	42	16	·	·	·	·
COc1ccccc1N(C)S(=O)(=O)c1ccc(C(=O)N(C)Cc2ccc(OC(F)F)cc2)cc1	·	·	·	85*	15	45*	74*	13*	11
COc1ccccc1-c1cc(C2CC2)nc(N)c1C#N	-5	-2	0	-21	35	·	·	·	·
CC(C)C(=O)NC(=S)Nc1ccc(S(=O)(=O)N(C)Cc2ccccc2)cc1	-19	-2	1	69*	6	34*	50*	7	-2
NS(=O)(=O)c1ccc(CCNC(=O)COC(=O)CCc2ccccc2)cc1	-19	0	0	-4	9	·	·	·	·
CC(=C1SC(=S)NC1=O)c1ccc(Cl)c(O)c1	·	·	·	12	1	·	·	·	·
Cc1ccc(CSc2ccc3nnc(-c4ccccn4)n3n2)cc1	-2	-1	1	61*	2	25*	35	6	6
COc1ccc(C(=O)Nc2cccc(/C(C)=N/NC(=O)c3ccc([N+](=O)[O-])c(C)c3)c2)cc1OC	-7	0	0	60*	21	44*	66*	12*	10
NC(=O)c1nsc(C(=O)N(Cc2ccco2)C(C(=O)NC2CCCC2)c2ccc(O)cc2)c1N (configuration not stated)	·	·	·	53*	9	22*	45	7	7
O=C(COc1ccc(/C=N/NC(=O)c2ccccc2O)cc1)Nc1ccc([N+](=O)[O-])cc1	-3	0	1	63*	10	29*	45	10	8
Cc1cc(C(=O)COC(=O)c2ccc(NC(=O)CC#N)cc2)c(C)n1C1CC1	·	·	·	-2	4	·	·	·	·
COc1ccc(-n2nc(C(=O)NCC(=O)NCC3COc4ccccc4O3)c3ccccc3c2=O)cc1OC (configuration not stated)	-5	2	-1	58*	13	27*	49*	7	5
CCn1cc(C(=O)O)c(=O)c2cc(F)c(N3CCN(C(=O)Nc4ccccc4)CC3)cc21	4	2	1	2	11	·	·	·	·
O=C(O)Cn1c(=O)c2c3c(sc2n(Cc2ccccc2F)c1=O)CCCC3	0	0	0	56*	3	5	38	3	7
CC(C)(C)c1ccc(OCc2ccc(C(=O)N/N=C/c3ccc([N+](=O)[O-])cc3)o2)cc1	-3	1	1	53*	13	31*	44	5	8
CC(=O)CSc1ccc(-c2nc3ccccc3[nH]2)cn1	-2	1	0	13	4	·	·	·	·
Cc1ccc(NC(=O)N2CC(C)OC(C)C2)cc1[N+](=O)[O-] (configuration not stated)	·	·	·	9	12	·	·	·	·
O=C(NCCc1ccccc1Cl)[C@@H]1CCCN1C(=O)[C@@H](NS(=O)(=O)c1ccc(F)cc1F)C1CCCCC1	·	·	·	43	27	·	·	·	·
CCOC(=O)C1(CC2CCCCO2)CCN(C(=O)Nc2ccc(C)c(C)c2)CC1 (configuration not stated)	3	-2	0	13	3	·	·	·	·
COC(=O)C1=C(C)N(Cc2ccc(C(F)(F)F)cc2)C(=NCc2ccc(C(F)(F)F)cc2)NC1c1ccc(F)cc1 (configuration not stated)	·	·	·	41	24	·	·	·	·
Fc1cccc(Cl)c1CN1CCN(c2ncc(Cc3ccccc3)cn2)CC1	·	·	·	-29	5	·	·	·	·
COc1cccc(CNC(=O)[C@H]2CCCN2C(=O)[C@H]2CCCN2C(=O)c2ccc(F)c(F)c2)c1	·	·	·	-10	2	·	·	·	·
COCCn1cnc2c(c1=O)c1nc3ccccc3nc1n2/N=C/c1cccc(OC)c1	-12	-1	12	53*	20	27*	44	7	6
O=S(=O)(c1ccc(C(F)(F)F)cc1)N1CCCc2nc(-c3ccc(F)cc3)ccc21	·	·	·	-16	3	·	·	·	·
SMILES	OXTR potentiator	OXTR agonist	V1R ag counter	TAAR1 antag	TAAR1 ag	nonsel antag count	TAAR1 ant conf	Ga16 nonsel ag	TAAR1 ag counter
C=CCC[C@@H](Cc1ccc(F)cc1)C(=O)OC[C@H]1CCCN1C(=O)[C@@H](CC=C)CC(=O)N[C@H](CO)Cc1ccccc1	-9	-2	-1	67*	18	29*	53*	7	7
Cc1ccc(C)c(OCCC(=O)OCC(=O)Nc2ccc(C)c(S(=O)(=O)N3CCCCC3)c2)c1	-14	2	4	53*	6	39*	44	7	8
COc1ccc(C(C(=O)NC2CCCCC2)N(Cc2ccco2)C(=O)c2snc(C(N)=O)c2N)cc1 (configuration not stated)	·	·	·	71*	15	31*	53*	9	8
CCOC(=O)c1[nH]c2ccc(OC)cc2c1NC(=O)CN1CCc2ccccc2C1	-6	2	1	60*	17	23*	51*	11	23
CC(C)N1CCN(c2ccc(OC[C@H]3CO[C@](Cn4cncn4)(c4ccc(Cl)cc4Cl)O3)cc2)CC1	-12	2	1	70*	29	32*	49*	15*	14
COc1ccc(S(=O)(=O)c2cnc3ccc(OC)cc3c2N2CCC3(CC2)OCCO3)cc1	-7	0	-1	72*	13	25*	50*	8	6
COc1cccc(N2CCN(C(=O)CCCCCNc3nc(=S)[nH]c4ccccc34)CC2)c1	-11	-3	0	59*	11	19	37	8	11
COc1ccccc1-c1cc(NC(C)=O)c2ncc(-c3ccccc3)n2c1	·	·	·	56*	4	24*	41	21*	37
COC(=O)[C@H](CCSC)NC(=O)NCc1cccs1	-2	0	0	107*	12	-5	0	0	-2

Screening data from PubChem.
